Fewer inactive variants are shown than the library holds. Where only a bound is given, the exact number is not on record here.

To fix the notation:
B1: tRNA (parent)
chain: CUCUCGGUAGCCAAGUUGGUUUAAGGCGCAAGACUUUAAUUUAUCACUACGAAAUCUUGAGAUCGGGCGUUCGACUCGCCCCCGGGAGAUUUUUUCCUCGAGCAA

The variants in the data set derive from B1. Nature of the data set: nonsense suppression (GFP-seq) (ratio to wild type); higher = more function; SUP4oc tRNA, yeast GFP reporter sort-seq. The procedure, abridged:
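Sorted GFP/RFP bins of yeast were each Illumina-sequenced with a phred ≥30 cutoff; the cells held a genome-integrated ochre-suppressor tRNA variant from a library with ~3% random mutations, a galactose-driven GFP ochre reporter, and RFP. Culture was in raffinose/galactose medium containing 80 mg/L adenine. Nonsense suppression, termed GFPSEQ, is the median GFP/RFP of the bins weighted by each variant's estimated cell share per bin, relative to the unmutated parent tRNA, for variants reaching ≥100 reads and ≥30 cells.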
Regarding CUCUCGGUAGCCAAGUUGGUUUCAGGCGCAAGACUUUAAUUUAUCACUACGAAAUCUUGAGAUCGGGCGUUCGACGCGCCCCCGGGAGAUUUUUUCCUCGAGCAA [A23C U76G], the nonsense suppression was no more than 0.026.
Regarding CUCUCGGUAGCCAAGUUGGUUGAAGGCGCAAGACUUUAAUUUAUCACUACGAAAUCUUGAGAUCGGGCGUUCGACUCGCCCCCGUGAGAUUUUUUCCUCGAGCAA [U22G G85U], the nonsense suppression was determined as 0.796.
In the case of CUCUCGGUAGCCAAGUUGGUUUCAGGCGCAAGAUUUUAAUUUAUCACUACGAAAUCUUGAGAUCGGGCGUUCGACUCUCCCCCGGGAGAUUUUUUCCUCGAGCAA [A23C C34U G78U] it was no more than 0.026; in that of CUCUCGGUAGCCAAGUUGGUUUCAAGCGCAAGACUUUAAUUUAUCACUACGAAAUCUUGAGAUCGGGCGUUCGACUCGCCCCCGGGAGAUUUUUUCCUCGAGCAA [A23C G25A], no more than 0.026.
To CUCUCGGUAGCCAAGUUGGUUUCCGGCGCACGACUUUAAUUUAUCACUACGAAAUCUUGAGAUCGGGCGUUCGACUCGCCCCCGGGAGAUUUUUUCCUCGAGCAA [A23C A24C A31C] belongs no more than 0.026; to CUCUCGGUAGCCAAGUUGGUUUGAGGCGCUAGACUUUAAUUUAUCACUACGAAAUCUUGAGAUCGGGCGUUCGACUCGCCCCCGGGAGAUUUUUUCCUCGAGCAA [A23G A30U], 0.0397.
In the case of CUCUCGGUAGCCAAGUUGGUUUCAGGCGCAAGACUUUAAUUUAUCACUACGAAAUCUUCAAAUCGGGCGUUCGACUCGCCCCCGGGAGAUUUUUUCCUCGAGCAA [A23C G59C G61A] it was no more than 0.026; in that of CUCUCGGUAGCCAAGUUGGUUUCAGGCGCAAGACUUUAAUUUAUCACUACGAAAUCUUCACAUCGGGCGUUCGACUCGCCCCCGGGAGAUUUUUUCCUCGAGCAA [A23C G59C G61C], no more than 0.026; in that of CUCUCGGUAGCCAAGUUGGUUUCAGGCGCUAGAGUUUAAUUUAUCACUACGAAAUCUUGAGAUCGGGCGCUGGACUCGCCCCCGGGAGAUUUUUUCCUCGAGCAA [A23C A30U C34G U70C C72G], no more than 0.026.
For the variant CUCUCGGUAGCCAAGUUGGUUGAAGGCGCAAGACUUUAAUUUAUCACUACGAAAUCUUGAGAACGGGCGUUCGACUCGCCCCCGGGAGAUUUUUUCCUCGAGCAA [U22G U63A], the nonsense suppression is 0.939.
In the case of CUCUCGGUAGCCAAGUUGGUUGAAGGCGCAAGACUUUAAUUUAUCACUACGAAAUCUUGAGACCGGGCGUUCGACUCGCCCCCGGGAGAUUUUUUCCUCGAGCAA [U22G U63C] it was 0.868; in that of CUCUCGGUAGCCAAGUUGGUUUGCGGCGCAAGACUUUAAUUUAUCACUACGAAAUCUUGAGAUCGGGCGUUCGACUCGCCCCCGGGAGAUUUUUUCCUCGAGCAA [A23G A24C], 0.156.
In the case of CUCUCGGUAGCCAAGUUGGUUGAAGGCGCAAGACUUUAAUUUAUCACUACGAAACCAUGAGAUCAGGCGUUCGACUCGCCCCCGGGAGAUUUUUUCCUCGAGCAA [U22G U55C U57A G65A] it was no more than 0.026; in that of CUCUCGGUAGCCAAGUUGGUUUGAGGCGCAAGACUUUAAUUUAUCACUACGAAUUCUUGAGAUCGGGCGUUCGACUCGCCCCCGGGAGAUUUUUUCCUCGAGCAA [A23G A54U], 0.0263.
For CUCUCGGUAGCCAAGUUGGUUGAAGGCGCAAGACUUUAAUUUAUCACUACGAAAUCUUGAGAUCGGGCGUUCGACUCUCCCCCGAGAGAUUUUUUCCUCGAGCAA [U22G G78U G85A], the nonsense suppression was found to be 0.788.
In the case of CUCUCGGUAGCCAAGUUGGUUUCAGGCGCAAGACUUUAAUUUAUCACUACGAAAUCUGGAGAUGGGGCGUUCGACUCGCCCCCGGGAGAUUUUUUCCUCGAGCAA [A23C U58G C64G], the nonsense suppression was no more than 0.026.
In the case of CUCUCGGUAGCCAAGUUGGUUUCAGGCGCAAGACUUUAAUUUAUCACUACGAAAUCCUGAGAUCGGGCGUUCGACUCGCCCCCGGGAGAUUUUUUCCUCGAGCAA [A23C U57C] it was no more than 0.026; in that of CUCUCGGUAGCCAAGUUGGUUUGAGGCGCAAGACUUUAAUUUAUCACUACGAAAUCUUGCGAUCGGGCGUUCGACUCGCCCCCGGGAGAUUUUUUCCUCGAGCAA [A23G A60C], 0.241; in that of CUCUCGGUAGCCAAGUUGGUUUGCGGCGCAAGAUUUUAAUUUAUCACUACGAAAUCUUGAGAUCGGGCGUUAGACUCGCCCCCGGGAGUUUUUUUCCUCGAGCAA [A23G A24C C34U C72A A89U], no more than 0.026.
In the case of CUCUCGGUAGCCAAGUUGGUUUCAGGCGCGAGACUUUAAUUUAUCACUACGAAAUCUUGAGAUCGGGCGUUCGACUCGCCACCGGGGGAUUUUUUCCUCGAGCAA [A23C A30G C81A A87G] it was no more than 0.026; in that of CUCUCGGUAGCCAAGUUGGUUUCAGGCGCAAGACUUUAAUUUAUCACUACGAAAUCUUGAGAUCGGGCGUUCGACUCGCCCCCGGGAAAUUUUUUCCUCGAGCAA [A23C G88A], no more than 0.026.
To CUCUCGGUAGCCAAGUUGGUUUCAGGCGCAAGACUUUAAUUUAUCACUACGAAAUCUUGAGAUCGGGCGUUCGACGCGCCCCCGGGAAAUUUUUUCCUCGAGCAA [A23C U76G G88A] belongs no more than 0.026; to CUCUCGGUAGCCAAGUUGGUUUGAGGCGCAAGCCUUUAAUUUAUCACUACGAAAUCUUGAGAUCGAGCGUUCGACUCGCCCCCGGGAGAUUUUUUCCUCGAGCAA [A23G A33C G66A], no more than 0.026; to CUCUCGGUAGCCAAGUUGGUUUCAGGCGCAAGACGUUAAUUUAUCACUACGAAAUCUUGAGAUCGGGCGUUCGACUCGCCCCCGGGAGAUUUUUUCCUCGAGCAA [A23C U35G], no more than 0.026.
Take CUCUCGGUAGCCAAGUUGGUUUGAGGCGCAGGACUUUAAUUUAUCACUACGAAAUCUUGAGAUCGGGCGUUCGACUCGCCCCCGGGAGAUUUUUUCCUCGAGCAA [A23G A31G]: the nonsense suppression was determined as 0.0446.
In the case of CUCUCGGUAGCCAAGUUGGUUUCAGGCGCAAGACUUUAAUUUAUCACUACGAAAUCUUGAGAUCGGGCGUUCGACUCGCCCGCGGGAGAUUUUUUCCUCGAGCAA [A23C C82G] it was no more than 0.026; in that of CUCUCGGUAGCCAAGUUGGUUGAAGGCGCAAGACUUUAAUUUAUCACUACGAAACCUUGAGAUCCGGCGUUCGACUCGCUCCCGGGAGAUUUUUUCCUCGAGCAA [U22G U55C G65C C80U], no more than 0.026.
